Values after ≈ are worked out from the molar mass of the structure shown.
Tests used:
Type in all cases: functional, cell-based
MCF7 = experiment: Cytotoxicity against human MCF7 cells by MTT colorimetric method
Summary of the method: (§1)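 Human cancer cell lines were obtained from ATCC. Cytotoxicity was measured by the MTT [3-(4,5-dimethylthiazol-2-yl)-2,5-diphenyltetrazolium bromide] colorimetric method.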

MDA-MB-231 = experiment: Cytotoxicity against human MDA-MB-231 cells by MTT colorimetric method; summary of the method: as §1
[1] = Cytotoxicity against human Hep G2 cells by MTT colorimetric method; conditions: HepG2; summary of the method: as §1
A549 = experiment: Cytotoxicity against human A549 cells by MTT colorimetric method; summary of the method: as §1

`C=C1C(=O)O[C@@H]2[C@@H]1C[C@H](OC(C)=O)[C@](C)(O)CC/C=C(\C)CC/C=C(\C)[C@@H]2OC(C)=O` [CRASSOCOLIDE B] gave an IC50 (MCF7) of 10.3 µg/mL (≈ 23.7 µM), an IC50 (MDA-MB-231) greater than 30 µg/mL and an IC50 [1] of 13.1 µg/mL (≈ 30.1 µM). The IC50 (A549) was 12.1 µg/mL (≈ 27.8 µM).
For `C=C1C(=O)O[C@H]2C/C(C)=C/CC/C(C)=C/CC[C@@](C)(O)[C@@H](OC(C)=O)C[C@H]12` [CRASSOCOLIDE C], the IC50 (MCF7) was greater than 30 µg/mL, the IC50 (MDA-MB-231) was greater than 30 µg/mL and the IC50 [1] was greater than 30 µg/mL. For the same molecule, the IC50 (A549) was greater than 30 µg/mL.
With `C=C1C(=O)O[C@H]2C/C(C)=C/CC/C(C)=C/CC[C@@](C)(O)[C@@H](O)C[C@H]12` [CRASSOCOLIDE D] the IC50 (MCF7) was 15.3 µg/mL (≈ 45.7 µM), the IC50 (MDA-MB-231) was greater than 30 µg/mL and the IC50 [1] was greater than 30 µg/mL. It also gave an IC50 (A549) of 12.5 µg/mL (≈ 37.4 µM).
In the case of `C=C1C(=O)O[C@H]2C[C@@]3(C)O[C@@H]3CC/C(C)=C/C[C@@H](OC(C)=O)/C(C)=C/C[C@H]12` [CRASSOCOLIDE F], the IC50 (MCF7) is reported as 7.4 µg/mL (≈ 19.8 µM), the IC50 (MDA-MB-231) is reported as 8.8 µg/mL (≈ 23.5 µM) and the IC50 [1] is reported as 2.1 µg/mL (≈ 5.61 µM). It also gave an IC50 (A549) of 3.2 µg/mL (≈ 8.55 µM).
`C=C1C(=O)O[C@@H]2[C@@H]1C[C@H](O)[C@](C)(O)CC/C=C(\C)CC/C=C(\C)[C@@H]2OC(C)=O` [CRASSOLIDE A] gave an IC50 (MCF7) of 8.9 µg/mL (≈ 22.7 µM), an IC50 (MDA-MB-231) of 8.6 µg/mL (≈ 21.9 µM) and an IC50 [1] of 3.1 µg/mL (≈ 7.9 µM). The IC50 (A549) was 11.9 µg/mL (≈ 30.3 µM).
`COc1cccc2c1C(=O)c1c(O)c3c(c(O)c1C2=O)C[C@@](O)(C(=O)CO)C[C@@H]3O[C@H]1C[C@H](N)[C@H](O)[C@H](C)O1` [DOXORUBICIN] showed an IC50 (MCF7) of 0.3 µg/mL (≈ 0.552 µM), an IC50 (MDA-MB-231) of 0.1 µg/mL (≈ 0.184 µM) and an IC50 [1] of 0.2 µg/mL (≈ 0.368 µM).
In the case of `C=C1C(=O)O[C@H]2C[C@]3(C)O[C@H]3CC/C(C)=C/CC/C(C)=C/C[C@H]12` [LOBOPHYTOLIDE], the IC50 (MCF7) is reported as 2.3 µg/mL (≈ 7.27 µM), the IC50 (MDA-MB-231) is reported as 2 µg/mL (≈ 6.32 µM) and the IC50 [1] is reported as 6.3 µg/mL (≈ 19.9 µM). The IC50 (A549) was 2.1 µg/mL (≈ 6.64 µM).

— ChEMBL document CHEMBL1158098, “Crassolides A-F, cembranoids with a trans-fused lactone from the soft coral Sarcophyton crassocaule” (J Nat Prod, 2006)
